One may read the IC50 as the midpoint of a concentration-inhibition curve. A higher IC50 goes with lower potency. One may read the bioavailability as dose-corrected exposure relative to a reference, in per cent. Higher therefore signals good availability. A word on the half-life: it is the time needed for the level to fall by half in the phase considered. As usually defined, the clearance is a measure of how efficiently the substance is removed, as volume per time. A lower clearance goes with a low capacity for elimination.

Experimental findings from ChEMBL document CHEMBL2321765 (J Med Chem, 2013) are described below.

Data set [1] deals with T1, CYP3A4 (Homo sapiens, UniProt P08684). Put plainly: Inhibition of CYP3A4 in human liver microsomes using testosterone as substrate at 10 uM by LC-MS-MS analysis relative to control. The settings on record: probe testosterone. In kind it is ADME, Microsome.
Data set [2] addresses T1, CYP3A4. Nature of the data set: Time dependent inhibition of CYP3A4 in human liver microsomes using testosterone as substrate at 10 uM preincubated for 30 mins by LC-MS-MS analysis relative to control. It is filed as ADME, Microsome. The settings on record: probe testosterone, read-out: TDI. The gist of the method: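 CYP3A4 metabolism of testosterone was measured after 0 or 30 min preincubation of enzyme with test article at the indicated concentration. Activity lost via preincubation, relative to the zero-minute control with the same inhibitor, was the end point. 6β-OH testosterone was detected by LC-MS/MS with cortisone as internal standard.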
(In general: Liver microsomes are vesicles of endoplasmic reticulum, rich in cytochrome P450 enzymes.)

For data set [3], the target named is Vascular endothelial growth factor receptor 3 (Homo sapiens) (UniProt P35916). Put plainly: Inhibition of FLT4 (unknown origin) relative to control. To be noted: concentration not given here. The gist of the method: (§1)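 Kinase selectivity was assessed at a 10 μM or 0.1 μM test concentration, as footnoted per entry.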
The target of data set [4] is T2, Tyrosine-protein kinase Mer (Homo sapiens) (UniProt Q12866).
T2 sequence (whole entry): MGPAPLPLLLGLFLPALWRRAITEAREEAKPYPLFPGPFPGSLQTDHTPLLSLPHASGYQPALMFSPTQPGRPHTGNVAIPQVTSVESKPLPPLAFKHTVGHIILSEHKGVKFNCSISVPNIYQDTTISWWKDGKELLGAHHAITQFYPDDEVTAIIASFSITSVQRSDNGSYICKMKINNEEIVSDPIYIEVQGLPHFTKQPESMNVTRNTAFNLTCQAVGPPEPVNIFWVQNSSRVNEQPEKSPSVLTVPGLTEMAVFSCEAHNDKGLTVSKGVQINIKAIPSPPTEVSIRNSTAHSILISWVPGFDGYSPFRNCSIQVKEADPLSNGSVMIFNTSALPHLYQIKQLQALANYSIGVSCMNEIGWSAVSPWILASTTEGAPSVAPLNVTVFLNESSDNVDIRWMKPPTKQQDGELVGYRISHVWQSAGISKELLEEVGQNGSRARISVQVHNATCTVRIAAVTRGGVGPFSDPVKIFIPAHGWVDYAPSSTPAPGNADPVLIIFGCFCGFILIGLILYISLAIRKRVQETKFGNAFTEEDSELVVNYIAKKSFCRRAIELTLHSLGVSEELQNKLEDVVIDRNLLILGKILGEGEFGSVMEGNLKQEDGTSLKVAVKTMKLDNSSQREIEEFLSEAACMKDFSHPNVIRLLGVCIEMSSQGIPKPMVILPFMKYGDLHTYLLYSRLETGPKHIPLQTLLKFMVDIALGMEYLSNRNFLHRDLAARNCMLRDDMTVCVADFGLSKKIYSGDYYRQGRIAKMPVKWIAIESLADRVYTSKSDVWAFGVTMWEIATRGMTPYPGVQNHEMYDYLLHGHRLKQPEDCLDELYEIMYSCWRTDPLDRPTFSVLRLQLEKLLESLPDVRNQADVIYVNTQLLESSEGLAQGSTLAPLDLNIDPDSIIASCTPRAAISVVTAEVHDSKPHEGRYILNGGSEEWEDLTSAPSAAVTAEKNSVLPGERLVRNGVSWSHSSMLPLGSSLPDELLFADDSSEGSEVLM
Put plainly: Inhibition of MER (unknown origin) relative to control. The settings on record: concentration not given here. The gist of the method: as §1

For data set [5], the target named is Tyrosine-protein kinase Fes/Fps (Homo sapiens) (UniProt P07332). Nature of the data set: Inhibition of FES (unknown origin) relative to control. The settings on record: concentration not given here. The gist of the method:
as §1

Data set [6] addresses Fibroblast growth factor receptor 3 (Homo sapiens) (UniProt P22607). Put plainly: Inhibition of FGFR3 (unknown origin) relative to control. To be noted: concentration not given here. The gist of the method: as §1
The target in data set [7] is Cytochrome P450 2D6 (Homo sapiens, UniProt P10635). Nature of the data set: Inhibition of CYP2D6 (unknown origin). It is filed as ADME.
The target of data set [8] is Cytochrome P450 3A4 (Homo sapiens, UniProt P08684). Nature of the data set: Time dependent inhibition of CYP3A4 in human liver microsomes using testosterone as substrate up to 100 uM by LC-MS-MS analysis. It is filed as ADME, Microsome. In short, it runs like this: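 For inactivation kinetics, CYP3A4 testosterone 6β-hydroxylation was quantified by LC-MS/MS as the area ratio of 6β-OH testosterone to the cortisone internal standard. Ki and kinact were obtained by nonlinear regression.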

Data set [9] has as its target Cytochrome P450 2C9 (Homo sapiens, UniProt P11712). Nature of the data set: Inhibition of CYP2C9 (unknown origin). It is filed as ADME.
Data set [10] can be described thus: Oral bioavailability in dog. It is filed as ADME, organism-based, Canis lupus familiaris. To be noted: in vivo.
A short description of data set [11]: Half life in dog. It is filed as ADME, organism-based, Canis lupus familiaris. To be noted: in vivo.
Data set [12] in a line: Plasma clearance in dog. It is filed as ADME, organism-based, Canis lupus familiaris.
Data set [13] can be described thus: Volume of distribution at steady state in dog. It is filed as ADME, organism-based, Canis lupus familiaris. The settings on record: in vivo, read-out: Vdss.
The nature of data set [14]: Oral bioavailability in rat. It is filed as ADME, organism-based. The settings on record: in vivo.
Data set [15] in a line: Half life in rat. To be noted: in vivo. In kind it is ADME, organism-based.
Data set [16] can be described thus: Volume of distribution at steady state in rat. It is filed as ADME, organism-based. The settings on record: in vivo, read-out: Vdss.
Data set [17] is described as follows: Plasma clearance in rat. It is filed as ADME, organism-based.
In data set [18] the target is T3, Macrophage-stimulating protein receptor (Homo sapiens, UniProt Q04912). Nature of the data set: Inhibition of RON (unknown origin) by TR-FRET assay. For orientation: Time-resolved FRET reads energy transfer from a long-lived donor to a nearby acceptor.
For data set [19], the system named is Mus musculus. Nature of the data set: Toxicity in CD1 nu/nu mouse xenografted with human GLT16 cells assessed as change in body weight relative to control. It is filed as organism-based. To be noted: in vivo. (A xenograft is tissue or cells of one species grown in another, often human tumour cells in immunodeficient mice.)
Data set [20] concerns GTL 16. Put plainly: Antitumor activity against human GTL16 cells expressing c-MET xenografted in CD1 nu/nu mouse assessed as tumor growth inhibition at 100 mg/kg, po qd for 21 days. In kind it is functional, organism-based. More on the design: dose 100 mg/kg.
A short description of data set [21]: Antitumor activity against human GTL16 cells expressing c-MET xenografted in CD1 nu/nu mouse assessed as tumor growth inhibition at 100 mg/kg, po bid for 21 days relative to control. In kind it is functional. The settings on record: GTL 16, 504 h, read-out: TGI. The gist of the method: (§2)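 Mice carrying GTL-16 tumours received the compound orally; tumour growth was compared with the vehicle-treated group by two-way repeated measures ANOVA.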

The nature of data set [22]: Antitumor activity against human GTL16 cells expressing c-MET xenografted in CD1 nu/nu mouse assessed as tumor growth inhibition at 30 mg/kg, po bid for 21 days relative to control. The settings on record: GTL 16, 504 h, read-out: TGI. In kind it is functional. The gist of the method:
as §2

Data set [23] is described as follows: Antitumor activity against human GTL16 cells expressing c-MET xenografted in CD1 nu/nu mouse assessed as tumor growth inhibition at 10 mg/kg, po bid for 21 days relative to control. The settings on record: GTL 16, 504 h, read-out: TGI. In kind it is functional. In short, it runs like this: as §2
Data set [24] is described as follows: Antitumor activity against human GTL16 cells expressing c-MET xenografted in CD1 nu/nu mouse assessed as tumor growth inhibition at 3 mg/kg, po bid for 21 days relative to control. In kind it is functional. To be noted: GTL 16, 504 h, read-out: TGI. The gist of the method: as §2
For data set [25], the system named is GTL 16. Put plainly: Antitumor activity against human GTL16 cells expressing c-MET xenografted in po dosed CD1 nu/nu mouse assessed as tumor growth inhibition administered bid for 21 days. It is filed as functional, organism-based. In short, it runs like this:
as §2

Data set [26] has as its system Mus musculus. Nature of the data set: In vivo inhibition of c-MET phosphorylation at tyrosine Y1349 in human GTL16 cells xenografted in po dosed mouse after 8 hrs by Western blotting analysis. In kind it is functional, organism-based. The settings on record: GTL 16, 8 h.
Data set [27] deals with Mus musculus. Nature of the data set: In vivo inhibition of c-MET phosphorylation at tyrosine Y1349 in human GTL16 cells xenografted in po dosed mouse after 1 hr by Western blotting analysis. In kind it is functional, organism-based. The settings on record: GTL 16, 1 h. The gist of the method:
(§3)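 Mice carrying GTL-16 xenografts received a single oral dose of 10, 30, 100 or 400 mg/kg and were euthanized 1 h after dosing. Phospho-c-Met (Y1349) and total c-Met in the tumours were measured by quantitative Western blotting. Plasma total drug was also measured, and in vivo IC50 was deduced from the relationship between plasma level and tumour pY1349.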

Data set [28] has as its system Mus musculus. Nature of the data set: In vivo inhibition of c-MET phosphorylation at tyrosine Y1349 in human GTL16 cells xenografted in mouse at 100 mg/kg, po after 1 hr by Western blotting analysis. In kind it is functional, organism-based. Also on record: dose 100 mg/kg. The gist of the method: as §3
The target of data set [29] is T3, Macrophage-stimulating protein receptor. To be noted: 1 uM.
The target of data set [30] is Hepatocyte growth factor receptor (Homo sapiens) (UniProt P08581). To be noted: 1 uM.

The source made the active and inactive calls.

In [1], `Cn1cc(-c2cnc3ccc4ccc(CS(=O)(=O)NCc5ccncc5)cc4c(=O)c3c2)cn1` had an inhibition at 10 µM of 97%.
Consider `Cn1cc(-c2cnc3ccc4ccc(CS(N)(=O)=O)cc4c(=O)c3c2)cn1`, for which the inhibition at 10 µM in data set [1] was 0%. In addition, in data set [2], the inhibition at 30 min, 10 µM was 26%.
Consider `Cn1cc(-c2cnc3ccc4ccc(CS(=O)(=O)Nc5ccccc5)cc4c(=O)c3c2)cn1`, for which the inhibition at 10 µM in [1] worked out at 28%. For the same compound, the inhibition at 30 min, 10 µM in data set [2] stood at 50%.
For `CN(C)S(=O)(=O)Cc1ccc2ccc3ncc(-c4cnn(C)c4)cc3c(=O)c2c1`, in that order: 0% and 6%.
`CNS(=O)(=O)Cc1ccc2ccc3ncc(-c4cnn(C)c4)cc3c(=O)c2c1` showed an inhibition at 10 µM in data set [1] of 0%. Also, the inhibition at 30 min, 10 µM in data set [2] turned out to be 35%.
For `Cn1cc(-c2cnc3ccc4ccc(CS(=O)(=O)NCc5cnsc5)cc4c(=O)c3c2)cn1`, in that order: 67% and 13%.
`Cn1cc(-c2cnc3ccc4ccc(CS(=O)(=O)N[C@@H]5CCCC[C@@H]5N)cc4c(=O)c3c2)cn1` showed an inhibition at 10 µM in data set [1] of 27%. Besides, in data set [2], the inhibition at 30 min, 10 µM is 20%.
For `Cn1cc(-c2cnc3ccc4ccc(CS(=O)(=O)NCc5cccc[n+]5[O-])cc4c(=O)c3c2)cn1`, in that order: 24% and 0%.
`Cc1nccc(CNS(=O)(=O)Cc2ccc3ccc4ncc(-c5cnn(C)c5)cc4c(=O)c3c2)n1` registered an inhibition at 10 µM in [1] of 22%. The inhibition at 30 min, 10 µM in data set [2] was determined as 5%.
Take `Cn1cc(-c2cnc3ccc4ccc(CS(=O)(=O)NCc5ccccn5)cc4c(=O)c3c2)cn1` [MK-8033]: the inhibition in data set [3] is 60%; in data set [4], 60%; in [5], 60%; in [6], 60%; in data set [29], > 90%; in data set [30] it was > 90%. For the same compound, the IC50 in [7] was 46.2 µM; in [9], 14.7 µM; in [18], 0.007 µM; in [26], 1.7 µM; in data set [27] it was 1.3 µM. Besides, in [8], the TDI result is given as “Not Active”. This compound displayed an inhibition at 10 µM in data set [1] of 31%. For the same compound, the bioavailability in data set [10] came out at 33%; in data set [14], 35%. For the same compound, the half-life in data set [11] was 3.1 h; in data set [15] it was 0.8 h. Further, the results for the clearance in data set [12] and in [17] were 3.1 mL/min/kg and 20 mL/min/kg, respectively. In addition, the figures for the Vd in [13] and in data set [16] were 0.7 L/kg and 0.4 L/kg, respectively. For the same compound, the inhibition at 30 min, 10 µM in data set [2] turned out to be 16%. Moreover, in data set [19], the Activity entry is on record as “Non-toxic”. For the same compound, the TGI entry in [20] is “Active”. In addition, the inhibition in vivo at 100 mg/kg in data set [21] came to 86%. The inhibition in vivo at 30 mg/kg in [22] amounted to 57%. Also, the inhibition in vivo at 10 mg/kg in data set [23] was 18%. The inhibition in vivo at 3 mg/kg in data set [24] was determined as 22%. Also, the TGI result in [25] is “Dose-dependent effect”. Further, the inhibition entry in [28] was “Active”.
Consider `Cn1cc(-c2cnc3ccc4ccc(CS(=O)(=O)NCc5cccnn5)cc4c(=O)c3c2)cn1`, for which, in data set [1], the inhibition at 10 µM came to 23%. Moreover, the inhibition at 30 min, 10 µM in data set [2] was 14%.
